# Reference: ChEMBL document CHEMBL2086264
# The source made the active and inactive calls. The rule behind the calls is not given here.
# How the values were obtained:
# Enterococcus faecalis = assay: Antibacterial activity against Enterococcus faecalis ATCC 33186 after overnight incubation by microbroth dilution assay; format: functional
# How it was run: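 CLSI microbroth dilution in Mueller-Hinton broth; compounds dissolved in DMSO, twofold serial dilutions giving final 200–0.0125 µg/mL. Inoculum from single colony grown at 37°C to mid-log (OD600 0.5), diluted to final OD600 0.0005 (~10^5 CFU/mL). Incubated overnight at 37°C; MIC = lowest concentration inhibiting 90% of visible growth.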
# Staphylococcus aureus = assay: Growth inhibition of Staphylococcus aureus RN4220 harboring gpsA mutant at >= 25 uM measured over 2 hrs by spectrophotometry; format: functional, organism-based
# [1] = test system: Staphylococcus aureus subsp. aureus RN4220; assay: Inhibition of PlsY-mediated lipid synthesis in Staphylococcus aureus RN4220 harboring gpsA mutant assessed as inhibition of [14C]acetate incorporation into fatty acid at 50 uM incubated for 15 mins prior to [14C]acetate addition measured after 30 mins by scintillation counting
# How it was run: (§1)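 Mid-log S. aureus RN4220 (OD600 0.5) split into 10 mL aliquots. Compound or DMSO added for 15 min, then 10 µCi [14C]acetate for 30 min. Cells PBS-washed, lipids extracted by Bligh–Dyer, scintillation counted and normalized to OD600. Duplicates, mean with standard error.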
# [2] = test system: Staphylococcus aureus subsp. aureus RN4220; assay: Inhibition of PlsY-mediated lipid synthesis in Staphylococcus aureus RN4220 harboring gpsA mutant assessed as inhibition of [14C]acetate incorporation into fatty acid incubated for 15 mins prior to [14C]acetate addition measured after 30 mins by scintillation counting; how it was run: as §1
# [3] = test system: Staphylococcus aureus subsp. aureus RN4220; assay: Inhibition of PlsY in Staphylococcus aureus RN4220 harboring gpsA mutant assessed as Fab4-mediated fatty acid chain elongation measured as 18C fatty acid level at 25 uM after 2.5 hrs by mass spectrophotometry; design: scale not given: the % may be the effect or the level left
# How it was run: (§2)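 RN4220 grown in Luria-Bertani broth at 37°C with 225 rpm shaking to OD600 0.5. 50 mL cultures treated for 2.5 h alongside a DMSO control. Lipids extracted by Bligh–Dyer and fatty acids analyzed by gas chromatography. Weight percent, mean of duplicates; not detected means <1%.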
# [4] = test system: Staphylococcus aureus subsp. aureus RN4220; assay: Inhibition of PlsY in Staphylococcus aureus RN4220 harboring gpsA mutant assessed as Fab4-mediated fatty acid chain elongation measured as 19C fatty acid level at 25 uM after 2.5 hrs by mass spectrophotometry; design: scale not given: the % may be the effect or the level left; how it was run: as §2
# [5] = test system: Staphylococcus aureus subsp. aureus RN4220; assay: Inhibition of PlsY in Staphylococcus aureus RN4220 harboring gpsA mutant assessed as Fab4-mediated fatty acid chain elongation measured as 20C fatty acid level at 25 uM after 2.5 hrs by mass spectrophotometry; design: scale not given: the % may be the effect or the level left; how it was run: as §2
# [6] = test system: Staphylococcus aureus subsp. aureus RN4220; assay: Inhibition of PlsY in Staphylococcus aureus RN4220 harboring gpsA mutant assessed as Fab4-mediated fatty acid chain elongation measured as 15C fatty acid level at 50 uM after 2.5 hrs by mass spectrophotometry; design: scale not given: the % may be the effect or the level left; how it was run: as §2
# [7] = test system: Staphylococcus aureus subsp. aureus RN4220; assay: Inhibition of PlsY in Staphylococcus aureus RN4220 harboring gpsA mutant assessed as Fab4-mediated fatty acid chain elongation measured as 16C fatty acid level at 50 uM after 2.5 hrs by mass spectrophotometry; design: scale not given: the % may be the effect or the level left; how it was run: as §2
# [8] = test system: Staphylococcus aureus subsp. aureus RN4220; assay: Inhibition of PlsY in Staphylococcus aureus RN4220 harboring gpsA mutant assessed as Fab4-mediated fatty acid chain elongation measured as 17C fatty acid level at 50 uM after 2.5 hrs by mass spectrophotometry; design: scale not given: the % may be the effect or the level left; how it was run: as §2
# [9] = test system: Staphylococcus aureus subsp. aureus RN4220; assay: Inhibition of PlsY in Staphylococcus aureus RN4220 harboring gpsA mutant assessed as Fab4-mediated fatty acid chain elongation measured as 19C fatty acid level at 50 uM after 2.5 hrs by mass spectrophotometry; design: scale not given: the % may be the effect or the level left; how it was run: as §2
# [10] = test system: Staphylococcus aureus subsp. aureus RN4220; assay: Inhibition of PlsY in Staphylococcus aureus RN4220 harboring gpsA mutant assessed as accumulation of long chain acyl-ACP at 12.5 to 100 uM after 2.5 hrs by Western blot analysis
# How it was run: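 Mid-log RN4220 (OD600 0.5) in 50 mL aliquots treated with compound at 37°C. Cell extracts loaded according to OD600 for similar total protein. Acyl-ACP species separated on 15% polyacrylamide gels containing 2 M urea, then detected by western blot with anti-ACP antibody.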
# Bacillus anthracis [11] = assay: Growth inhibition of Bacillus anthracis sterne at 5 uM measured immediately post-compound addition; format: functional, organism-based
# Bacillus anthracis [12] = assay: Inhibition of RNA synthesis in Bacillus anthracis sterne assessed as Inhibition of [3H]uracil incorporation into RNA incubated for 15 mins prior to [3H]uracil addition measured after 30 mins by scintillation counting; format: functional, organism-based
smiles,measurement,setting,value
O=C(CCCCCCCc1ccccc1)NS(=O)(=O)Oc1ccccc1,MIC90,Enterococcus faecalis,100 mg/L
same,growth inhibition (GI),Staphylococcus aureus,Active
same,inhibition,[1],Active
same,inhibition,[2],Dose-dependent effect
same,Activity,[3],9%
same,Activity,[4],18%
same,Activity,[5],9%
same,Activity,[6],32%
same,Activity,[7],6%
same,Activity,[8],8%
same,Activity,[9],14%
same,inhibition,[10],Active
same,growth inhibition (GI),Bacillus anthracis [11],Active
same,inhibition,Bacillus anthracis [12],Active
